Results published in ChEMBL document CHEMBL3593164, “Rational Design and Synthesis of Thioridazine Analogues as Enhancers of the Antituberculosis Therapy” (J Med Chem, 2015).

Tests used:
[1] = system: Mycobacterium tuberculosis; test: Inhibition of multidrug resistance efflux pump in Mycobacterium tuberculosis H37Rv using ethidium bromide as substrate assessed as relative final fluorescence at 1/2 MIC by real-time fluorometry
[2] = system: Mycobacterium tuberculosis; test: Inhibition of multidrug resistance efflux pump in Mycobacterium tuberculosis H37Rv assessed as amikacin MIC at 64 ug/ml after 7 days by two-dimensional broth microdilution checkerboard assay; conditions: 168 h
[3] = system: Mycobacterium tuberculosis; test: Inhibition of multidrug resistance efflux pump in Mycobacterium tuberculosis H37Rv assessed as amikacin MIC at 16 ug/ml after 7 days by two-dimensional broth microdilution checkerboard assay; conditions: 168 h
[4] = system: Mycobacterium tuberculosis; test: Inhibition of multidrug resistance efflux pump in Mycobacterium tuberculosis H37Rv assessed as amikacin MIC at 8 ug/ml after 7 days by two-dimensional broth microdilution checkerboard assay; conditions: 168 h
[5] = system: Mycobacterium tuberculosis; test: Inhibition of multidrug resistance efflux pump in Mycobacterium tuberculosis H37Rv assessed as amikacin MIC at 4 ug/ml after 7 days by two-dimensional broth microdilution checkerboard assay; conditions: 168 h
[6] = system: Mycobacterium tuberculosis; test: Inhibition of multidrug resistance efflux pump in Mycobacterium tuberculosis H37Rv assessed as ofloxacin MIC at 64 ug/ml after 7 days by two-dimensional broth microdilution checkerboard assay; conditions: 168 h
[7] = system: Mycobacterium tuberculosis; test: Inhibition of multidrug resistance efflux pump in Mycobacterium tuberculosis H37Rv assessed as ofloxacin MIC at 32 ug/ml after 7 days by two-dimensional broth microdilution checkerboard assay; conditions: 168 h
[8] = system: Mycobacterium tuberculosis; test: Inhibition of multidrug resistance efflux pump in Mycobacterium tuberculosis H37Rv assessed as ofloxacin MIC at 16 ug/ml after 7 days by two-dimensional broth microdilution checkerboard assay; conditions: 168 h
[9] = system: Mycobacterium tuberculosis; test: Inhibition of multidrug resistance efflux pump in Mycobacterium tuberculosis H37Rv assessed as ofloxacin MIC at 4 ug/ml after 7 days by two-dimensional broth microdilution checkerboard assay; conditions: 168 h
[10] = system: Mycobacterium tuberculosis; test: Inhibition of multidrug resistance efflux pump in Mycobacterium tuberculosis H37Rv assessed as ethidium bromide MIC at 64 ug/ml after 7 days by two-dimensional broth microdilution checkerboard assay; conditions: 168 h
[11] = system: Mycobacterium tuberculosis; test: Inhibition of multidrug resistance efflux pump in Mycobacterium tuberculosis H37Rv assessed as ethidium bromide MIC at 32 ug/ml after 7 days by two-dimensional broth microdilution checkerboard assay; conditions: 168 h
[12] = system: Mycobacterium tuberculosis; test: Inhibition of multidrug resistance efflux pump in Mycobacterium tuberculosis H37Rv assessed as ethidium bromide MIC at 16 ug/ml after 7 days by two-dimensional broth microdilution checkerboard assay; conditions: 168 h
[13] = system: Mycobacterium tuberculosis; test: Inhibition of multidrug resistance efflux pump in Mycobacterium tuberculosis H37Rv assessed as ethidium bromide MIC at 8 ug/ml after 7 days by two-dimensional broth microdilution checkerboard assay; conditions: 168 h
[14] = system: Mycobacterium tuberculosis; test: Inhibition of multidrug resistance efflux pump in Mycobacterium tuberculosis H37Rv assessed as ethidium bromide MIC at 4 ug/ml after 7 days by two-dimensional broth microdilution checkerboard assay; conditions: 168 h
[15] = system: Mycobacterium tuberculosis; test: Inhibition of multidrug resistance efflux pump in Mycobacterium tuberculosis H37Rv assessed as reduction in rifampin MIC at 64 ug/ml after 7 days by two-dimensional broth microdilution checkerboard assay
[16] = system: Mycobacterium tuberculosis; test: Inhibition of multidrug resistance efflux pump in Mycobacterium tuberculosis H37Rv assessed as reduction in rifampin MIC at 32 ug/ml after 7 days by two-dimensional broth microdilution checkerboard assay
Outline: (§1)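 M. tuberculosis H37Rv two-dimensional broth microdilution checkerboard. MICs of INH, RIF, AMK, OFX or EtBr were determined without and with graded sub-inhibitory compound concentrations, starting at ½ MIC. Where MIC was undeterminable, the highest concentration still permitting growth was taken as ½ MIC. FIC = MIC of antibacterial in combination / MIC alone. FIC ≤0.25 was scored as synergism and ≥2 as antagonism.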

[17] = system: Mycobacterium tuberculosis; test: Inhibition of multidrug resistance efflux pump in Mycobacterium tuberculosis H37Rv assessed as isoniazid MIC at 64 ug/ml after 7 days by two-dimensional broth microdilution checkerboard assay; conditions: 168 h
[18] = system: Mycobacterium tuberculosis; test: Inhibition of multidrug resistance efflux pump in Mycobacterium tuberculosis H37Rv assessed as isoniazid MIC at 32 ug/ml after 7 days by two-dimensional broth microdilution checkerboard assay; conditions: 168 h
[19] = system: Mycobacterium tuberculosis; test: Inhibition of multidrug resistance efflux pump in Mycobacterium tuberculosis H37Rv assessed as isoniazid MIC at 16 ug/ml after 7 days by two-dimensional broth microdilution checkerboard assay; conditions: 168 h
[20] = system: Mycobacterium tuberculosis; test: Inhibition of multidrug resistance efflux pump in Mycobacterium tuberculosis H37Rv assessed as isoniazid MIC at 8 ug/ml after 7 days by two-dimensional broth microdilution checkerboard assay; conditions: 168 h
[21] = system: Mycobacterium tuberculosis; test: Inhibition of multidrug resistance efflux pump in Mycobacterium tuberculosis H37Rv assessed as isoniazid MIC at 4 ug/ml after 7 days by two-dimensional broth microdilution checkerboard assay; conditions: 168 h
[22] = system: Mycobacterium tuberculosis; test: Inhibition of multidrug resistance efflux pump in Mycobacterium tuberculosis H37Rv assessed as rifampin MIC at 64 ug/ml after 7 days by two-dimensional broth microdilution checkerboard assay; conditions: 168 h
[23] = system: Mycobacterium tuberculosis; test: Inhibition of multidrug resistance efflux pump in Mycobacterium tuberculosis H37Rv assessed as rifampin MIC at 16 ug/ml after 7 days by two-dimensional broth microdilution checkerboard assay; conditions: 168 h
[24] = system: Mycobacterium tuberculosis; test: Inhibition of multidrug resistance efflux pump in Mycobacterium tuberculosis H37Rv assessed as rifampin MIC at 8 ug/ml after 7 days by two-dimensional broth microdilution checkerboard assay; conditions: 168 h
[25] = system: Mycobacterium tuberculosis; test: Inhibition of multidrug resistance efflux pump in Mycobacterium tuberculosis H37Rv assessed as rifampin MIC at 4 ug/ml after 7 days by two-dimensional broth microdilution checkerboard assay; conditions: 168 h
[26] = system: Mycobacterium tuberculosis; test: Inhibition of multidrug resistance efflux pump in Mycobacterium tuberculosis H37Rv assessed as amikacin MIC at 128 ug/ml after 7 days by two-dimensional broth microdilution checkerboard assay; conditions: 168 h
[27] = system: Mycobacterium tuberculosis; test: Inhibition of multidrug resistance efflux pump in Mycobacterium tuberculosis H37Rv assessed as ofloxacin MIC at 256 ug/ml after 7 days by two-dimensional broth microdilution checkerboard assay; conditions: 168 h; outline: as §1
[28] = system: Mycobacterium tuberculosis; test: Inhibition of multidrug resistance efflux pump in Mycobacterium tuberculosis H37Rv assessed as ofloxacin MIC at 128 ug/ml after 7 days by two-dimensional broth microdilution checkerboard assay; conditions: 168 h
[29] = system: Mycobacterium tuberculosis; test: Inhibition of multidrug resistance efflux pump in Mycobacterium tuberculosis H37Rv assessed as ethidium bromide MIC at 128 ug/ml after 7 days by two-dimensional broth microdilution checkerboard assay; conditions: 168 h
[30] = system: Mycobacterium tuberculosis; test: Inhibition of multidrug resistance efflux pump in Mycobacterium tuberculosis H37Rv assessed as reduction in rifampin MIC at 256 ug/ml after 7 days by two-dimensional broth microdilution checkerboard assay; outline: as §1
[31] = system: Mycobacterium tuberculosis; test: Inhibition of multidrug resistance efflux pump in Mycobacterium tuberculosis H37Rv assessed as isoniazid MIC at 256 ug/ml after 7 days by two-dimensional broth microdilution checkerboard assay; conditions: 168 h; outline: as §1
[32] = system: Mycobacterium tuberculosis; test: Inhibition of multidrug resistance efflux pump in Mycobacterium tuberculosis H37Rv assessed as isoniazid MIC at 128 ug/ml after 7 days by two-dimensional broth microdilution checkerboard assay; conditions: 168 h
[33] = system: Mycobacterium tuberculosis; test: Inhibition of multidrug resistance efflux pump in Mycobacterium tuberculosis H37Rv assessed as rifampin MIC at 256 ug/ml after 7 days by two-dimensional broth microdilution checkerboard assay; conditions: 168 h; outline: as §1
[34] = system: Mycobacterium tuberculosis; test: Inhibition of multidrug resistance efflux pump in Mycobacterium tuberculosis H37Rv assessed as rifampin MIC at 128 ug/ml after 7 days by two-dimensional broth microdilution checkerboard assay; conditions: 168 h

| SMILES | RFU [1] | MIC [2] [µg/mL] | MIC [3] [µg/mL] | MIC [4] [µg/mL] | MIC [5] [µg/mL] | MIC [6] [µg/mL] | MIC [7] [µg/mL] | MIC [8] [µg/mL] | MIC [9] [µg/mL] | MIC [10] [µg/mL] | MIC [11] [µg/mL] | MIC [12] [µg/mL] | MIC [13] [µg/mL] | MIC [14] [µg/mL] | MIC [17] [ng/mL] | MIC [18] [µg/mL] | MIC [19] [µg/mL] | MIC [20] [µg/mL] | MIC [21] [µg/mL] | MIC [22] [µg/mL] | also measured |
| --- | --- | --- | --- | --- | --- | --- | --- | --- | --- | --- | --- | --- | --- | --- | --- | --- | --- | --- | --- | --- | --- |
| CSc1ccc2c(c1)N(CCC1CCCCN1C)c1ccccc1S2 (stereo unspecified) [THIORIDAZINE] | 0.27 |  |  |  |  |  |  |  |  |  |  |  |  |  |  |  |  |  |  |  |  |
| CN1CCCCC1CCn1c2ccccc2c2ccccc21 (racemic) | 0.33 | < 0.0156 | 1 | 1 | 1 | < 0.0156 | 1 | 1 | 1 | < 0.195 | 1.56 | 6.25 | 12.5 | 12.5 | < 0.078 | 0.05 | 0.1 | 0.1 | 0.1 | < 0.0156 | fold change (FC) [15]: >64; fold change (FC) [16]: 16; MIC [23]: 0.5 µg/mL; MIC [24]: 0.5 µg/mL; MIC [25]: 1 µg/mL |
| CN1CCCCC1CCn1ccc2ccc(Br)cc21 (racemic) | 1.22 | > 0.0156 | 1 | 1 | 1 | < 0.0156 | 1 | 1 | 1 | 1.56 | 6.25 | 12.5 | 12.5 | 12.5 | 50 | 0.1 | 0.1 | 0.1 | 0.1 | < 0.0156 | MIC [26]: < 0.0156 µg/mL; MIC [27]: < 0.0156 µg/mL; MIC [28]: < 0.0156 µg/mL; MIC [29]: < 0.195 µg/mL; fold change (FC) [30]: >164; fold change (FC) [15]: >164; fold change (FC) [16]: 32; MIC [31]: < 0.00078 µg/mL; MIC [32]: < 0.0015 µg/mL; MIC [33]: < 0.0156 µg/mL; MIC [34]: < 0.0156 µg/mL; MIC [23]: 0.0625 µg/mL; MIC [24]: 0.25 µg/mL; MIC [25]: 0.5 µg/mL |
| COc1ccc(N(CCC2CCCCN2C)C(C)C)cc1OC (racemic) | 0.84 | 2 | 2 | 2 | 2 | 2 | 2 | 2 | 2 | 12.5 | 12.5 | 12.5 | 12.5 | 12.5 | 100 | 0.1 | 0.1 | 0.1 | 0.1 | 0.25 | MIC [26]: 2 µg/mL; MIC [27]: 1 µg/mL; MIC [28]: 2 µg/mL; MIC [29]: 12.5 µg/mL; fold change (FC) [30]: 164; fold change (FC) [15]: 4; fold change (FC) [16]: 4; MIC [31]: 0.1 µg/mL; MIC [32]: 0.1 µg/mL; MIC [33]: < 0.0156 µg/mL; MIC [34]: 0.25 µg/mL; MIC [23]: 0.25 µg/mL; MIC [24]: 0.25 µg/mL; MIC [25]: 0.25 µg/mL |
| CN1CCCCC1CCn1cnc2ccccc21 (racemic) | 1 | 1 | 1 | 1 | 1 | 1 | 1 | 1 | 1 | 12.5 | 12.5 | 12.5 | 12.5 | 12.5 | 100 | 0.1 | 0.1 | 0.1 | 0.1 | 0.5 | MIC [26]: 1 µg/mL; MIC [27]: < 0.0156 µg/mL; MIC [28]: 1 µg/mL; MIC [29]: 12.5 µg/mL; fold change (FC) [30]: >64; MIC [31]: < 0.00078 µg/mL; MIC [32]: 0.1 µg/mL; MIC [33]: < 0.0156 µg/mL; MIC [34]: 0.5 µg/mL; MIC [23]: 0.5 µg/mL; MIC [24]: 0.5 µg/mL; MIC [25]: 0.5 µg/mL |
